STAT3 activator = IL-6 driven STAT3 reporter potentiators, primary screen, U3A cells, luciferase, luminescence, MLSCN library; IL-6 STAT3-luciferase reporter; 100% = signal with IL-6 EC80 alone; AID 871, 2007; actives 0.91% (n = 190,000); activation (% of control), % at 5.6 µM;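 active = activation above the screen-wide mean of compound activation plus 3 SD, cut at about 130% in these data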;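 also: 0% = background luminescence of wells with medium and substrate only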
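Assay system – human STAT1-deficient U3A cells with stable STAT3-luciferase reporter · Also added – IL-6 (33 ng/mL) · Schedule – compound 1 h, then IL-6 6 h at 37 °C · Technique – reporter luminescence signal · Evaluation – % activation versus median of IL-6-stimulated wells · Benchmarks – IL-6-only wells as 100% reference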
PPC-1+TRAIL kill = compounds killing PPC-1 cancer cells with TRAIL present, primary screen, TRAIL potentiator project, ATPLite luminescence, uHTS | PPC-1 cells + TRAIL, ATPLite viability luminescence | cell killing (% activity), % at 4 µM or 5 µM | actives 0.41% (n = 220,000);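 active = cell killing above 50% in the first pass at 4 µM, then a duplicate retest at 5 µM averaging 50% or more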;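 also: plate controls were cells with TRAIL plus DMSO for no effect and medium-only wells lacking cells for full effect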
STAT1 inh = STAT1 signaling inhibitors, primary screen, cell-based, HTS, luciferase reporter; inhibition, % at 5.5 µM; NIH 3T3 STAT1-luciferase reporter, IFN-gamma, luminescence; actives 0.35% (n = 200,000);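 active = inhibition above a set limit, the mean inhibition across all tested compounds plus 3 SD, cut at about 34% in these data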;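 also: 0% = IFN-gamma with DMSO and 100% = IFN-gamma with 300 µM nifuroxazide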
HSP90 refold inh = HSP90 inhibitors, primary screen, cell lysate, luminescence | Heat shock protein HSP 90 (rabbit reticulocyte lysate; luciferase refolding) | Rabbit reticulocyte lysate, luciferase refolding luminescence, 3 h | inhibition, % at 5.6 µM | actives 0.91% (n = 290,000) | AID 1789, 2009;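 active = inhibition above the screen-wide mean plus 3 SD, computed separately per campaign, cut at about 16% in these data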;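 also: 0% = DMSO wells and 100% = 60 µM geldanamycin wells; inhibitors lower the luminescence because luciferase stays unfolded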
STAT3 inh-1 = IL-6 driven STAT3 reporter inhibitors, primary screen, U3A cells, luciferase, luminescence, MLSCN library; IL-6 STAT3-luciferase reporter; host cell line lacks STAT1; AID 862, 2007; actives 0.89% (n = 190,000); inhibition, % at 5.5 µM;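 active = inhibition above the mean inhibition across all screened compounds plus 3 SD, cut at about 44% in these data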;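 also: 0% = DMSO only wells and 100% = 100 µM nifuroxazide control wells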
C8 TRAIL sens = viability loss with TRAIL in NB7+C8 cells, primary screen, TRAIL sensitizer project, cell-based, ATPlite luminescence; inhibition (viability loss, TRAIL sensitization), % at 10 µM; actives 1% (n = 360,000);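 active = compounds causing at least 50% loss of cell viability in the single-dose screen, relative to plate controls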
STAT3 inh-2 = STAT3 reporter inhibitors, retest of hits, confirmation, U3A cells, luciferase, luminescence; shares compounds with STAT3 inh-1; IL-6 STAT3 luciferase reporter; cell line lacks STAT1; inhibition, % at 5.7 µM; actives 45% (n = 1,200); AID 1265, 2008;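 active = inhibition above the hit cutoff computed for the primary STAT3 screen, cut at about 44% in these data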;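 also: 0% = IL-6 plus DMSO and 100% = IL-6 plus nifuroxazide control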
NFkB inh 2 = NF-kB reporter inhibitors in human cells, confirmation, counter-screen for STAT3 inhibitor project, cell-based, HEK293T, luciferase, TNF-alpha stimulus | shares compounds with STAT3 inh-1 | actives 36% (n = 1,200) | TNF-alpha induced | inhibition, % at 5.7 µM;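 active = inhibition above the mean of solvent-only control wells plus 3 SD, cutoff set per campaign, cut at about 13% in these data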;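 also: 0% = TNF-alpha with DMSO and 100% = TNF-alpha with MG high control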
STAT1 inh STAT3c = STAT1 reporter inhibitors, IFN-gamma induced, confirmation, counter-screen for STAT3 inhibitor project, cell-based, NIH 3T3, luciferase luminescence | inhibition, % at 5.7 µM | NIH 3T3 STAT1-luciferase reporter | shares compounds with STAT3 inh-1 | actives 27% (n = 1,200);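 active = inhibition above the mean plus 3 SD of solvent-only control wells, limit set per screening run, cut at about 16% in these data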;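 also: 0% = DMSO with IFN-gamma and 100% = nifuroxazide control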
Active calls of the source: *; nt = not tested or not shown. Hits are enriched below; roughly 2.3% of the tested compounds scored in any of these assays.

SMILES	STAT3 activator	PPC-1+TRAIL kill	STAT1 inh	HSP90 refold inh	STAT3 inh-1	C8 TRAIL sens	STAT3 inh-2	NFkB inh 2	STAT1 inh STAT3c
CCCCOc1ncnc2c1[nH]c1ccc(OC)cc12	66	19	-41	1	46*	nt	17	-37	-94
O=C(Nc1ccccn1)c1ccc2c(c1)OCCO2	60	nt	-12	10	51*	56*	21	-21	-50
COC(=O)c1sccc1NC(=O)c1c(Cl)cccc1Cl	nt	nt	nt	-4	nt	-6	nt	nt	nt
Cc1cccc(NC(=O)c2ccc(CN3CCN(Cc4ccccc4)CC3)cc2)c1	48	11	6	2	63*	-3	62*	14*	-7
Cc1nc2ccccc2c(=O)n1NC(=O)c1ccc(Cl)cc1	nt	nt	nt	2	nt	-2	nt	nt	nt
O=C(Nc1ccc(Oc2cccnc2)cc1)c1ccc([N+](=O)[O-])cc1	45	18	12	3	69*	15	65*	23*	1
CCc1ccc(NC(=O)c2ccc(C3SCC(=O)N3CCc3ccccc3)cc2)cc1 (stereo not given)	65	-5	-3	-2	46*	8	48*	15*	-2
Cc1cc(C(=O)CSc2nnc(-c3cccc(F)c3)n2N)c(C)n1Cc1ccc2c(c1)OCO2	65	29	14	-2	47*	19	39	13	10
Cc1cc(Cl)c(S(=O)(=O)N2CCN(c3ccc(F)cc3)CC2)cc1OCC(=O)NC1CCCCC1	27	11	18	-5	88*	27	85*	35*	10
Cc1nn(-c2ccccc2)c(C)c1C(=O)OCC(=O)c1c(N)n(CC(C)C)c(=O)n(C)c1=O	67	18	11	-2	44*	43	66*	14*	14
CCCCn1c(N)c(N(CCOC)C(=O)COC(=O)COc2cc(C)c(Cl)cc2C(C)C)c(=O)[nH]c1=O	nt	nt	nt	nt	nt	-8	nt	nt	nt
NC(=O)c1c(-c2ccc(Cl)cc2Cl)csc1NC(=O)Cc1ccccc1	62	26	12	-2	44*	29	72*	23*	16
O=C1c2ccc(Br)cc2C(=O)N1c1ccc(Cc2ccncc2)cc1	50	nt	26	4	59*	8	59*	5	12
Cc1ccccc1S(=O)(=O)NC(=O)C1(C)CCN1C(=O)CCc1ccccc1 (stereo not given)	nt	nt	nt	nt	nt	10	nt	nt	nt
CCCCOc1ccc(C(=O)Nc2cccc(C)n2)cc1	64	15	-13	11	48*	36	13	-18	-43
COc1ccc(Cl)cc1C(=O)Nc1ccc2c(c1)OCCO2	nt	nt	nt	-1	nt	52*	nt	nt	nt
CCCCNS(=O)(=O)c1ccc(S(=O)(=O)NCc2ccncc2)cc1	57	13	25	-2	54*	22	35	-3	19*
O=C(Nc1ccc(Cl)c(S(=O)(=O)N2CCOCC2)c1)c1ccc(OCC2CCCO2)cc1 (stereo not given)	58	11	26	-2	54*	51*	61*	22*	9
COc1ccc(-c2cc(C(=O)NCCCN3CCOCC3)on2)cc1OC	nt	nt	nt	4	nt	-4	nt	nt	nt
O=C(c1cc2sccc2n1Cc1ccc(F)cc1)N1CCN(c2nc3ccccc3s2)CC1	62	25	22	8	47*	36	36	8	17*
Cc1cnc(C(=O)N2CCc3c([nH]c4ccccc34)C2c2ccc(F)cc2)cn1 (stereo not given)	116	10	-7	-2	-12	9	nt	nt	nt
CCOc1ccc(-n2c(-c3ccccc3)c[n+]3c2CCC3)cc1	43	28	34	0	71*	40	59*	0	22*
CCCC(=O)N1CC(=O)Nc2ccc(F)cc2C1c1ccccc1 (stereo not given)	99	8	1	-1	6	-5	nt	nt	nt
COC(=O)c1cc(C)c(C)cc1NC1OC(CO)C(O)C1O (stereo not given)	nt	nt	nt	nt	nt	10	nt	nt	nt
CN(C)CCCN(Cc1cc2cc3c(cc2[nH]c1=O)OCO3)C(=S)Nc1cccc(Cl)c1	100	21	-5	-1	2	9	nt	nt	nt
SMILES	STAT3 activator	PPC-1+TRAIL kill	STAT1 inh	HSP90 refold inh	STAT3 inh-1	C8 TRAIL sens	STAT3 inh-2	NFkB inh 2	STAT1 inh STAT3c
O=C(COC(=O)c1ccccc1Cl)Nc1nccs1	97	4	-10	0	12	13	nt	nt	nt
COc1ccc(C(=O)Nc2cccc(C)c2)cc1	63	37	-41	10	44*	48	2	-37	-74
CCN(CC)C(=O)Cn1c(=O)n(-c2ccccc2)c(=O)c2sccc21	100	24	9	1	1	9	nt	nt	nt
O=C(c1ccc(COc2ccccc2Br)o1)N1CCCCCC1	97	21	7	4	8	-8	nt	nt	nt
Cc1nn(-c2c(Cl)cc(Cl)cc2Cl)c(=O)c2ccccc12	95	6	5	1	11	-10	nt	nt	nt
COc1cc(C=O)ccc1OCc1ccncc1	nt	nt	nt	-2	nt	-1	nt	nt	nt
Cc1cc(Cl)c(S(=O)(=O)N2CCN(c3ccc(F)cc3)CC2)cc1OCC(N)=O	65	10	4	1	45*	0	34	6	1
O=C(COC(=O)c1c(F)cccc1F)Nc1ccccc1OC(F)F	nt	nt	nt	2	nt	-8	nt	nt	nt
N=c1sccn1CC(=O)N1N=C(c2ccc(Cl)cc2)CC1c1ccco1 (stereo not given)	98	13	-3	-1	5	-6	nt	nt	nt
COc1cc(/C=N\Nc2nc3ccccc3[nH]2)cc(OC)c1OC	42	30	17	2	74*	20	35	19*	4
COc1ccc(C(=O)/C(C#N)=N/Nc2ccccc2[N+](=O)[O-])cc1	99	21	-7	-2	5	-6	nt	nt	nt
CCc1nnc(NC(=O)C2CCN(C(=O)c3ccco3)CC2)s1	nt	nt	nt	0	nt	-18	nt	nt	nt
CC1=NC(=O)C(N=Nc2cccc(C(=O)O)c2)N1c1ccccc1 (stereo not given)	45	20	29	17*	65*	3	41	18*	-30
OC(c1ccccc1)C1CN(Cc2ccccc2)CCC1(O)c1ccccc1 (stereo not given)	101	-2	4	-3	0	10	nt	nt	nt
Cc1nn(-c2ccccc2)c(C)c1/C=N/NC(=O)c1cc(-c2ccc(Cl)s2)[nH]n1	105	-24	-3	1	2	46*	nt	nt	nt
COc1cc(/C=C(\C#N)c2nc3ccccc3[nH]2)cc(OC)c1O	84	-8	-28	4	22	-1	nt	nt	nt
Cc1cc(CSc2ccccc2)ccc1NC(=O)c1ccc(CN2CCOCC2)cc1	40	32	9	-3	73*	24	79*	30*	17*

Bioassay records deposited in PubChem BioAssay by several laboratories.
